Tb MetRS inh – Trypanosoma brucei MetRS inhibition; purified T. brucei MetRS, ATP depletion, Kinase-Glo luminescence; inhibition, % at 11.9 µM; 360,000 compounds, 0.4% hits;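 active means inhibition above a per-plate cutoff of the control wells' mean inhibition plus 3 SD, cut at about 5.5% in these data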;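 further: 0% = DMSO wells median and 100% = median of wells with control inhibitor compound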
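Assay system: T. brucei methionyl-tRNA synthetase, purified | Medium: HEPES buffer with MgCl2, KCl, DTT, spermine, BSA, pyrophosphatase | Compound: 11.9 µM single point | Incubation: 15 min enzyme-compound preincubation, 2 h reaction, 10 min detection, 25 °C | Measured by: Kinase-Glo luciferase luminescence reporting remaining unconsumed ATP | Measure: % inhibition normalized to control-well medians | Replication: Singlicate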
APOBEC3A inh – human APOBEC3A DNA deaminase inhibition. P31941. recombinant A3A, FAM/TAMRA ssDNA deamination fluorescence. inhibition, % at 20 µM. 330,000 compounds, 0.41% hits;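 active means at least 40% inhibition at 20 µM here, with at most 30% in a related deaminase screen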;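 further: plate controls were A3A with DMSO for no effect and wells lacking A3A enzyme for full effect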
Target sequence (P31941 whole entry, looked up): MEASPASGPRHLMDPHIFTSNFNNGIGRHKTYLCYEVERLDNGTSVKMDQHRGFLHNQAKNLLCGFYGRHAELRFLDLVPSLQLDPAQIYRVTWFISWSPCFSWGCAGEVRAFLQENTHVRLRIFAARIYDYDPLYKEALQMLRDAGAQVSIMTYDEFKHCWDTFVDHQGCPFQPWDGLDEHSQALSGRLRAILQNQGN
A3G deaminase – blocks human APOBEC3G single-stranded DNA deamination; Q9HC16; recombinant A3G, ssDNA deamination FAM/TAMRA fluorescence; inhibition, % at 20 µM; 330,000 compounds, 0.28% hits; AID 493012;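 active means inhibition of at least 40% at 20 µM, with no more than 30% in the related APOBEC3A deaminase screen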;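 further: plate controls were DMSO wells with A3G for no effect and wells lacking A3G enzyme for full effect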
PHOSPHO1 inh – inhibitors of human PHOSPHO1 phosphatase; Q8TCT1; recombinant PHOSPHO1, absorbance phosphatase assay; inhibition, % at 13.3 µM; 290,000 compounds, 1.1% hits; AID 1565; in the data active means inhibition above about 60%
Target sequence (Q8TCT1 whole entry, looked up): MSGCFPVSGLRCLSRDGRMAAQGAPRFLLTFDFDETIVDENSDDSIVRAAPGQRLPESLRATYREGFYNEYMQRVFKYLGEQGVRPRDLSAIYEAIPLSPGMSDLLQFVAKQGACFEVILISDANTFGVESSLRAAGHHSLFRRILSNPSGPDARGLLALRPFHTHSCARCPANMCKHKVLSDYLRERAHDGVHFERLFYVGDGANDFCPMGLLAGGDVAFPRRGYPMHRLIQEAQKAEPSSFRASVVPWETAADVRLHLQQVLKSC
pCIP destab – p/CIP protein destabilization; Q05BA5; F442A p/CIP-EGFP cells, EGFP fluorescence, 16 h; decrease of EGFP signal, % at 10 µM; AID 1984; 290,000 compounds, 0.01% hits;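 active means EGFP signal decrease of at least 30% at 10 µM or well 3 SD below plate mean, unless failing retest; inactive means the rest, including hits failing retest or dose response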
* hit, by the source's call. The list is not random: actives were taken first. Their share in the collection is about 1.8%.

`Cc1c(C(=O)NCCS(=O)(=O)N2CCN(c3ccccc3F)CC2)cccc1[N+](=O)[O-]` gave Tb MetRS inh -0.5, APOBEC3A inh -3.2, A3G deaminase -4.6, PHOSPHO1 inh 18.4 and pCIP destab -0.3.
Screening O=C(NCCc1cccc(C(F)(F)F)c1)C1CCC(=O)N(Cc2ccc(Cl)cc2)C1 (stereo not given) returned Tb MetRS inh 0.4, APOBEC3A inh 1.4, A3G deaminase 8.5, PHOSPHO1 inh 67.6* and pCIP destab -1.8.
`c1cnc(NCCSSCCNc2ncccn2)nc1` gave Tb MetRS inh -0.4.
Screening Cc1ccc(Cl)cc1NC(=S)N1CCC(c2ccccc2)C1 (stereo not given) returned Tb MetRS inh 0.0, APOBEC3A inh -2.0, A3G deaminase -7.1, PHOSPHO1 inh 15.3 and pCIP destab -3.8.
For CC(Sc1ccc(Br)cc1)C(N)=O (stereo not given) the results were Tb MetRS inh 0.1, APOBEC3A inh 101.7*, A3G deaminase -0.3, PHOSPHO1 inh -15.4 and pCIP destab -0.4.
Cc1cc(CNC(=O)CCc2nnc(CCCc3ccccc3)o2)nn1C was read as Tb MetRS inh -0.4, APOBEC3A inh -6.7, A3G deaminase -6.5, PHOSPHO1 inh 56.0 and pCIP destab -7.1.
CCSCc1nnc(SCC(=O)Nc2nccs2)n1CC was read as Tb MetRS inh 0.2, APOBEC3A inh 4.0, A3G deaminase 5.3, PHOSPHO1 inh 60.0* and pCIP destab -4.3.
`Nn1c(=O)c2ccccc2n2c(SCc3ccc(C(F)(F)F)cc3)nnc12` gave Tb MetRS inh 0.0, APOBEC3A inh 2.4, A3G deaminase 0.0, PHOSPHO1 inh 90.4* and pCIP destab 1.7.
`O=C(CNC(=O)C1COc2ccccc2O1)N/N=C\c1cccc(O)c1` (stereo not given) gave Tb MetRS inh 3.9, APOBEC3A inh -1.2, A3G deaminase -8.8, PHOSPHO1 inh -11.9 and pCIP destab -1.9.
`O=C(NCCc1ccccc1)c1ccc2c(c1)OCCO2` gave Tb MetRS inh -0.3, APOBEC3A inh 0.0, A3G deaminase -7.6, PHOSPHO1 inh 9.0 and pCIP destab -0.8.
For COC(=O)c1cc2c(C(F)(F)F)nn(C)c2s1 the results were Tb MetRS inh 0.4, APOBEC3A inh -1.9, A3G deaminase -3.0, PHOSPHO1 inh -5.9 and pCIP destab -8.6.
For CCN(CC)S(=O)(=O)c1ccc2oc(Nc3ccc(OC)cc3)nc2c1 the results were Tb MetRS inh -0.1, APOBEC3A inh -2.9, A3G deaminase -9.4, PHOSPHO1 inh -5.9 and pCIP destab -10.2.
O[C@H]1CN(Cc2cccs2)[C@@H](c2ccccc2)C[C@@H]1n1cc(C2CC2)nn1 was read as Tb MetRS inh -0.8.
For FC(F)(F)c1cnc(Sc2nnc(-c3cccs3)n2CC2CCCO2)c(Cl)c1 (stereo not given) the results were Tb MetRS inh -0.1, APOBEC3A inh -2.3, A3G deaminase -6.5, PHOSPHO1 inh 3.2 and pCIP destab -23.2.
For Cc1cc(C)nc(NS(=O)(=O)c2ccc(NS(=O)(=O)c3ccccc3)cc2)n1 the results were Tb MetRS inh -0.6, APOBEC3A inh -2.2, A3G deaminase -2.1, PHOSPHO1 inh 6.1 and pCIP destab -8.7.
Screening Clc1cccc(-c2nn3c(-c4ccncc4)nnc3s2)c1 returned PHOSPHO1 inh 9.6 and pCIP destab -2.2.
`CC(=O)Nc1cc(-c2ccc(N)cc2)cn2c(-c3cccc(C(F)(F)F)c3)cnc12` gave Tb MetRS inh 0.2.
Screening CN(C)c1ccc(/C=C/c2cc[n+](C)cc2)cc1 returned Tb MetRS inh -1.2, APOBEC3A inh 38.8, A3G deaminase 10.7, PHOSPHO1 inh 102.0* and pCIP destab -311.3.
Screening CCc1ccc(C(=O)CSc2ncn[nH]2)cc1 returned Tb MetRS inh -0.6, APOBEC3A inh -0.1, A3G deaminase -1.8, PHOSPHO1 inh 88.5* and pCIP destab -5.1.
`Cc1ccc2cc(CCNC(=O)C(=O)c3c[nH]c4ccccc34)c(=O)[nH]c2c1` gave Tb MetRS inh -0.5, APOBEC3A inh -1.5, A3G deaminase -3.9, PHOSPHO1 inh 15.4 and pCIP destab -11.9.
For Cc1cccc(N2CCN(C(=O)CCCn3c(=S)[nH]c4cc5c(cc4c3=O)OCO5)CC2)c1C the results were Tb MetRS inh -0.7, APOBEC3A inh -3.4, A3G deaminase -5.7, PHOSPHO1 inh -26.5 and pCIP destab -25.2.
Screening CC(=O)c1ccc(NC(=O)C(C)N(C)CC(=O)Nc2cccc(F)c2)cc1 (stereo not given) returned Tb MetRS inh -0.8, APOBEC3A inh 3.1, A3G deaminase -6.7, PHOSPHO1 inh 28.3 and pCIP destab 1.2.
`CC(=O)N1c2ccc(S(=O)(=O)N3CCC(C(=O)Nc4ccc(C)cn4)CC3)cc2CC1C` (stereo not given) gave Tb MetRS inh -0.7, APOBEC3A inh -6.6, A3G deaminase -10.1, PHOSPHO1 inh 30.7 and pCIP destab -9.8.
`CCOc1ccc(CCNC(=O)COC(=O)c2cc(=O)[nH]c3ccccc23)cc1OCC` gave Tb MetRS inh -0.6, APOBEC3A inh 3.9 and A3G deaminase -2.5.
Screening O=C(NC1CCCC1)C(c1ccc(F)cc1)N(Cc1ccc(Cl)cc1)C(=O)CCl (stereo not given) returned Tb MetRS inh -0.4, APOBEC3A inh -2.1, A3G deaminase -6.7, PHOSPHO1 inh 3.0 and pCIP destab -0.5.
Screening CCN(CC)S(=O)(=O)c1ccc(NC(=O)COc2cccc(-n3cnnn3)c2)cc1 returned Tb MetRS inh 0.3, APOBEC3A inh 0.2 and A3G deaminase -2.2.
Clc1cccc(Cl)c1CSc1nnc(/C=C/c2ccccc2)o1 was read as Tb MetRS inh 0.0, APOBEC3A inh -3.8, A3G deaminase -7.1, PHOSPHO1 inh 66.1* and pCIP destab 0.3.
`O=C(CNC(=O)c1cccs1)c1ccc([N+](=O)[O-])cc1` gave Tb MetRS inh -0.2, APOBEC3A inh 0.4, A3G deaminase -2.4, PHOSPHO1 inh 67.3* and pCIP destab 5.1.
`CCOc1ccc2nc(-c3ccccc3)[nH]c2c1` gave Tb MetRS inh -0.7, APOBEC3A inh -4.6, A3G deaminase -6.3, PHOSPHO1 inh 18.2 and pCIP destab 11.5.
`C=CCNc1nc2c3ccccc3n(C(C)=O)c2s1` gave Tb MetRS inh 0.9, APOBEC3A inh -1.7, A3G deaminase -1.7, PHOSPHO1 inh 69.9* and pCIP destab 7.9.
`S=c1[nH]nc(-c2cccnc2)o1` gave Tb MetRS inh 0.0, APOBEC3A inh 0.6, A3G deaminase -2.4, PHOSPHO1 inh 89.5* and pCIP destab 7.8.
CCN1CCc2c(OCC(=O)Nc3ccc(C)cc3)cccc2C1=O was read as Tb MetRS inh -0.3, APOBEC3A inh -6.3, A3G deaminase -4.1, PHOSPHO1 inh 61.5* and pCIP destab -7.6.
For Cn1ncc(C(N)=O)c1NC(=S)NC(=O)c1ccc(Br)o1 the results were Tb MetRS inh 0.5, APOBEC3A inh -0.7, A3G deaminase -1.5, PHOSPHO1 inh 80.3* and pCIP destab -0.3.
`CC1=C(C(=O)NC2CCCc3c2cnn3-c2cccc(C)c2C)OCCO1` (stereo not given) gave Tb MetRS inh 0.0, APOBEC3A inh 3.1, A3G deaminase -4.1, PHOSPHO1 inh 27.0 and pCIP destab -7.7.
Screening COc1ccc(-c2nc(SCC(=O)NCc3ccco3)c(-c3ccccc3)[nH]2)cc1OC returned Tb MetRS inh 0.3, APOBEC3A inh -1.8, A3G deaminase -3.3, PHOSPHO1 inh 62.9* and pCIP destab -7.9.

Compound activity from PubChem BioAssay.
